Columns and labels:
Mus musculus = organism: Mus musculus; assay: Percent recovery of twitch height after 30-40 washes with buffer using mouse vas deferens preparation; type: functional
In short: (§1)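 After agonist treatment, the electrically stimulated guinea pig ileum or mouse vas deferens was washed 30-40 times with buffer alone. Percent recovery of twitch height was recorded, n = 1.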

Cavia porcellus [1] = organism: Cavia porcellus; assay: Percent recovery of twitch height after 30-40 washes with buffer using smooth guinea pig ileal muscle; type: functional; conditions: Muscle tissue; in short: as §1
Cavia porcellus [2] = organism: Cavia porcellus; assay: Percent recovery after treatment with 500 nM of NTX and removal of NTX by 40 washes with buffer using smooth guinea pig ileal muscle; type: functional; conditions: Muscle tissue
In short: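 Agonist-treated guinea pig ileum was incubated with 500 nM naltrexone for 10 min. NTX was then removed by 40 washes with buffer, and recovery of electrically evoked twitch height was recorded as percent. n = 1.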

[3] = biological target: T1, Kappa-type opioid receptor (Cavia porcellus, UniProt P41144); assay: Binding affinity towards Opioid receptor kappa 1 in guinea pig brain
In short: (§2)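 Competition binding against radioligands in guinea pig brain membranes, modified from a published method. κ: 1 nM [³H]U69,593; µ: 2 nM [³H]DAMGO; δ1: 5 nM [³H]DPDPE; δ2: 2 nM [³H]DSLET. Ki values are geometric means of three experiments.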

[4] = biological target: T1, Kappa-type opioid receptor; assay: Inhibitory activity against Opioid receptor kappa 1 in electrically stimulated guinea pig longitudinal ileal muscle (GPI) preparation.
In short: (§3)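 Electrically stimulated guinea pig longitudinal ileal muscle or mouse vas deferens preparations, run per earlier work. The read-out is inhibition of twitch, given as IC50 (nM), arithmetic mean ± SEM of at least three experiments.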

[5] = biological target: Kappa-type opioid receptor (Mus musculus, UniProt P33534); assay: Inhibitory activity against Opioid receptor kappa 1 in electrically stimulated mouse vas deferens (MVD) preparation.; in short: as §3
Mu-type opioid receptor = Mu-type opioid receptor (Cavia porcellus, UniProt P97266); assay: Binding affinity towards Opioid receptor mu 1 in guinea pig brain; in short: as §2
Mu-type opioid receptor, sequence (P97266 whole entry): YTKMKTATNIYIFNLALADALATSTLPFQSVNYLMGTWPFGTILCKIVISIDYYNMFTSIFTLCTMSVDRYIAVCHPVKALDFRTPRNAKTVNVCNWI

Kappa-type opioid receptor (Mus musculus, UniProt P33534), sequence (P33534 whole entry): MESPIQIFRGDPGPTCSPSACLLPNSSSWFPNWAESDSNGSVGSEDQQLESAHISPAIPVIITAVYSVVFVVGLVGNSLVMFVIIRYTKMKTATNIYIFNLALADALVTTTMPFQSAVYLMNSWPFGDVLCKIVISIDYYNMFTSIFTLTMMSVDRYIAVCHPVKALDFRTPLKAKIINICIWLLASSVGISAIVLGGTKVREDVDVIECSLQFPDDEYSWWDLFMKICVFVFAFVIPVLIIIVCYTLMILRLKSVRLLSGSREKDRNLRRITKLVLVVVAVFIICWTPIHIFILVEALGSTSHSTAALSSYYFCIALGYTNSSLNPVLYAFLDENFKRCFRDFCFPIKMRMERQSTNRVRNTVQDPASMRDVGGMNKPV
T1 sequence (P41144 whole entry): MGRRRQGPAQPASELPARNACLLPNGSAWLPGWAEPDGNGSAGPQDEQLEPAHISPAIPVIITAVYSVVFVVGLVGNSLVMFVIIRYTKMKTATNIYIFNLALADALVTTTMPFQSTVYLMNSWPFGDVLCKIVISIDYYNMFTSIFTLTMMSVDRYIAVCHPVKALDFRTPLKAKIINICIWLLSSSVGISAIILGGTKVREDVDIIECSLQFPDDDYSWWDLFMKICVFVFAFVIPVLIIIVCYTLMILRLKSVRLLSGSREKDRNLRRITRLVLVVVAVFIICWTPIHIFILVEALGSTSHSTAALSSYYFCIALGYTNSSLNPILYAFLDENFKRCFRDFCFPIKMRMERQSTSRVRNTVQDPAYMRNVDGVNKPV

## CN(C(=O)Cc1ccc(Cl)c(Cl)c1)[C@H](CN1CCCC1)c1cccc(N/C(S)=N/c2ccc(-c3c4ccc(=O)cc-4oc4cc(O)ccc34)c(C(=O)O)c2)c1
Mus musculus
  Recovery: 100%
Cavia porcellus [1]
  Recovery: 21%
Cavia porcellus [2]
  Recovery: 61%

## CN(C(=O)Cc1ccc(Cl)c(Cl)c1)[C@H](CN1CCCC1)c1cccc(NC(=O)CNC(=O)CNC(=O)CNC(=O)C/N=C(S)/N=C2\C=CC(=C3c4ccc(O)cc4Oc4cc(O)ccc43)C(C(=O)O)=C2)c1
[3]
  Ki: 0.91 nM
[4]
  IC50: 0.15 nM
Mus musculus
  Recovery: 100%
[5]
  IC50: 6.5 nM
Mu-type opioid receptor
  Ki: 631 nM
Cavia porcellus [1]
  Recovery: 44%
Cavia porcellus [2]
  Recovery: 131%

## CN(C(=O)Cc1ccc(Cl)c(Cl)c1)C(CN1CCCC1)c1ccc(NC(=O)C/N=C(S)/N=C2\C=CC(=C3c4ccc(O)cc4Oc4cc(O)ccc43)C(C(=O)O)=C2)cc1 (centres undefined)
[4]
  IC50: 62 nM
[5]
  IC50: 102 nM

## CN(C(=O)Cc1ccc(Cl)c(Cl)c1)C(CN1CCCC1)c1ccc(NC(=O)CNC(=O)CNC(=O)CNC(=O)C/N=C(S)\N=C2/C=CC(=C3c4ccc(O)cc4Oc4cc(O)ccc43)C(C(=O)O)=C2)cc1 (centres undefined)
[4]
  IC50: 166 nM
[5]
  IC50: 421 nM

## CN(C(=O)Cc1ccc(Cl)c(Cl)c1)[C@H](CN1CCCC1)c1cccc(NC(=O)CNC(=O)C/N=C(S)/N=C2\C=CC(=C3c4ccc(O)cc4Oc4cc(O)ccc43)C(C(=O)O)=C2)c1
[4]
  IC50: 1.2 nM
Mus musculus
  Recovery: 100%
[5]
  IC50: 1.5 nM
Cavia porcellus [1]
  Recovery: 34%
Cavia porcellus [2]
  Recovery: 37%

## CN(C(=O)Cc1ccc(Cl)c(Cl)c1)C(CN1CCCC1)c1ccc(N/C(S)=N/c2ccc(-c3c4ccc(=O)cc-4oc4cc(O)ccc34)c(C(=O)O)c2)cc1 (centres undefined)
[4]
  IC50: 5.2 nM
[5]
  IC50: 12.6 nM

## CN(C(=O)Cc1ccc(Cl)c(Cl)c1)[C@H](CN1CCCC1)c1ccccc1
Cavia porcellus [1]
  Recovery: 20%
Cavia porcellus [2]
  Recovery: 32%

## CN(C(=O)Cc1ccc(Cl)c(Cl)c1)[C@H](CN1CCCC1)c1cccc(NC(=O)C/N=C(S)/N=C2\C=CC(=C3c4ccc(O)cc4Oc4cc(O)ccc43)C(C(=O)O)=C2)c1
[3]
  Ki: 0.31 nM
[4]
  IC50: 0.17 nM
Mus musculus
  Recovery: 79%
[5]
  IC50: 1.2 nM
Mu-type opioid receptor
  Ki: 286 nM
Cavia porcellus [1]
  Recovery: 39%
Cavia porcellus [2]
  Recovery: 97%

## CN(C(=O)Cc1ccc(Cl)c(Cl)c1)[C@H](CN1CCCC1)c1cccc(NC(=S)Nc2ccc(-c3c4ccc(=O)cc-4oc4cc(O)ccc34)c(C(=O)O)c2)c1
[4]
  IC50: 0.37 nM
[5]
  IC50: 1.2 nM

## CN(C(=O)Cc1ccc(Cl)c(Cl)c1)C(CN1CCCC1)c1ccc(NC(=O)CNC(=O)C/N=C(S)\N=C2/C=CC(=C3c4ccc(O)cc4Oc4cc(O)ccc43)C(C(=O)O)=C2)cc1 (centres undefined)
[4]
  IC50: 48 nM
[5]
  IC50: 170 nM

Reference: ChEMBL document CHEMBL1129555, “Arylacetamide-derived fluorescent probes: synthesis, biological evaluation, and direct fluorescent labeling of kappa opioid receptors in mouse microglial cells” (J Med Chem, 1996)
